Assay results taken from ChEMBL document CHEMBL5058577, “EUbOPEN Chemogenomics Library 2 (Multiplex)” (2022).

System: U2OS
Assay: Multiplex assay against U2OS
Type: toxicity, cell-based
Conditions: human
Summary of the method: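 Cells stained live at seeding with Hoechst33342, BioTracker Green Microtubule Cytoskeleton Dye, MitoTracker Red and Annexin V Alexa Fluor 680 were imaged on a CQ1 microscope at 37°C and 5% CO2 after compound addition. Their classification by CellPathfinder machine-learning gating ran from Hoechst high-intensity objects versus normal cells, to healthy, pyknosed or fragmented nuclei among normal cells, to mitotic or apoptotic among pyknosed cells. Tubulin, mitochondrial-mass and membrane-permeability phenotypes are per cents of healthy-nucleus cells.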

[1] = 12 h, 1 µM, compound concentration 1 uM, replicate 1
[2] = 12 h, 1 µM, compound concentration 1 uM, replicate 2
[3] = 12 h, 10 µM, compound concentration 10 uM, replicate 1
[4] = 12 h, 10 µM, compound concentration 10 uM, replicate 2
[5] = 24 h, 1 µM, compound concentration 1 uM, replicate 1
[6] = 24 h, 1 µM, compound concentration 1 uM, replicate 2
[7] = 24 h, 10 µM, compound concentration 10 uM, replicate 1
[8] = 24 h, 10 µM, compound concentration 10 uM, replicate 2
[9] = 48 h, 1 µM, compound concentration 1 uM, replicate 1
[10] = 48 h, 1 µM, compound concentration 1 uM, replicate 2
[11] = 48 h, 10 µM, compound concentration 10 uM, replicate 1
[12] = 48 h, 10 µM, compound concentration 10 uM, replicate 2

Structure (SMILES): CC1(COc2ccc3c(c2)ncn3-c2ccc3cccc(N4CCC(N)CC4)c3n2)COC1 [CRENOLANIB]
- Population Apoptotic (%) [1]: 58%
- Population Fragmented Nuclei (%) [1]: 36%
- Population Healthy Nuclei (%) [1]: 50%
- Population Hoechst High Intensity Objects (%) [1]: 9%
- Population Membrane Permeable-Phenotype (%) [1]: 87%
- Population Mitochondria Different-Phenotype (%) [1]: 51%
- Population Mitotic Cells (%) [1]: 41%
- Population Normal (%) [1]: 90%
- Population Pyknosed Nuclei (%) [1]: 13%
- Population Tubulin-Different-Phenotype (%) [1]: 92%
- Total Cell Count [1]: 143
- Population Apoptotic (%) [2]: 25%
- Population Fragmented Nuclei (%) [2]: 28%
- Population Healthy Nuclei (%) [2]: 60%
- Population Hoechst High Intensity Objects (%) [2]: 13%
- Population Membrane Permeable-Phenotype (%) [2]: 82%
- Population Mitochondria Different-Phenotype (%) [2]: 73%
- Population Mitotic Cells (%) [2]: 75%
- Population Normal (%) [2]: 86%
- Population Pyknosed Nuclei (%) [2]: 10%
- Population Tubulin-Different-Phenotype (%) [2]: 88%
- Total Cell Count [2]: 86
- Population Apoptotic (%) [3]: 81%
- Population Fragmented Nuclei (%) [3]: 43%
- Population Healthy Nuclei (%) [3]: 11%
- Population Hoechst High Intensity Objects (%) [3]: 21%
- Population Membrane Permeable-Phenotype (%) [3]: 76%
- Population Mitochondria Different-Phenotype (%) [3]: 80%
- Population Mitotic Cells (%) [3]: 18%
- Population Normal (%) [3]: 78%
- Population Pyknosed Nuclei (%) [3]: 44%
- Population Tubulin-Different-Phenotype (%) [3]: 88%
- Total Cell Count [3]: 274
- Population Apoptotic (%) [4]: 92%
- Population Fragmented Nuclei (%) [4]: 37%
- Population Healthy Nuclei (%) [4]: 21%
- Population Hoechst High Intensity Objects (%) [4]: 24%
- Population Membrane Permeable-Phenotype (%) [4]: 47%
- Population Mitochondria Different-Phenotype (%) [4]: 76%
- Population Mitotic Cells (%) [4]: 7%
- Population Normal (%) [4]: 75%
- Population Pyknosed Nuclei (%) [4]: 41%
- Population Tubulin-Different-Phenotype (%) [4]: 85%
- Population Apoptotic (%) [5]: 71%
- Population Fragmented Nuclei (%) [5]: 39%
- Population Healthy Nuclei (%) [5]: 45%
- Population Hoechst High Intensity Objects (%) [5]: 9%
- Population Membrane Permeable-Phenotype (%) [5]: 71%
- Population Mitochondria Different-Phenotype (%) [5]: 62%
- Population Mitotic Cells (%) [5]: 28%
- Population Normal (%) [5]: 90%
- Population Pyknosed Nuclei (%) [5]: 14%
- Population Tubulin-Different-Phenotype (%) [5]: 87%
- Total Cell Count [5]: 156
- Population Apoptotic (%) [6]: 54%
- Population Fragmented Nuclei (%) [6]: 25%
- Population Healthy Nuclei (%) [6]: 62%
- Population Hoechst High Intensity Objects (%) [6]: 10%
- Population Membrane Permeable-Phenotype (%) [6]: 67%
- Population Mitochondria Different-Phenotype (%) [6]: 67%
- Population Mitotic Cells (%) [6]: 45%
- Population Normal (%) [6]: 89%
- Population Pyknosed Nuclei (%) [6]: 12%
- Population Tubulin-Different-Phenotype (%) [6]: 72%
- Total Cell Count [6]: 98
- Population Apoptotic (%) [7]: 93%
- Population Fragmented Nuclei (%) [7]: 46%
- Population Healthy Nuclei (%) [7]: 8%
- Population Hoechst High Intensity Objects (%) [7]: 37%
- Population Membrane Permeable-Phenotype (%) [7]: 42%
- Population Mitochondria Different-Phenotype (%) [7]: 50%
- Population Mitotic Cells (%) [7]: 6%
- Population Normal (%) [7]: 62%
- Population Pyknosed Nuclei (%) [7]: 45%
- Population Tubulin-Different-Phenotype (%) [7]: 50%
- Total Cell Count [7]: 254
- Population Apoptotic (%) [8]: 100%
- Population Fragmented Nuclei (%) [8]: 53%
- Population Healthy Nuclei (%) [8]: 11%
- Population Hoechst High Intensity Objects (%) [8]: 36%
- Population Membrane Permeable-Phenotype (%) [8]: 44%
- Population Mitochondria Different-Phenotype (%) [8]: 77%
- Population Mitotic Cells (%) [8]: 0%
- Population Normal (%) [8]: 63%
- Population Pyknosed Nuclei (%) [8]: 34%
- Population Tubulin-Different-Phenotype (%) [8]: 77%
- Population Apoptotic (%) [9]: 88%
- Population Fragmented Nuclei (%) [9]: 41%
- Population Healthy Nuclei (%) [9]: 43%
- Population Hoechst High Intensity Objects (%) [9]: 8%
- Population Membrane Permeable-Phenotype (%) [9]: 35%
- Population Mitochondria Different-Phenotype (%) [9]: 40%
- Population Mitotic Cells (%) [9]: 12%
- Population Normal (%) [9]: 91%
- Population Pyknosed Nuclei (%) [9]: 14%
- Population Tubulin-Different-Phenotype (%) [9]: 44%
- Total Cell Count [9]: 186
- Population Apoptotic (%) [10]: 62%
- Population Fragmented Nuclei (%) [10]: 37%
- Population Healthy Nuclei (%) [10]: 48%
- Population Hoechst High Intensity Objects (%) [10]: 4%
- Population Membrane Permeable-Phenotype (%) [10]: 53%
- Population Mitochondria Different-Phenotype (%) [10]: 37%
- Population Mitotic Cells (%) [10]: 37%
- Population Normal (%) [10]: 95%
- Population Pyknosed Nuclei (%) [10]: 13%
- Population Tubulin-Different-Phenotype (%) [10]: 51%
- Population Apoptotic (%) [11]: 100%
- Population Fragmented Nuclei (%) [11]: 51%
- Population Healthy Nuclei (%) [11]: 11%
- Population Hoechst High Intensity Objects (%) [11]: 42%
- Population Membrane Permeable-Phenotype (%) [11]: 43%
- Population Mitochondria Different-Phenotype (%) [11]: 37%
- Population Mitotic Cells (%) [11]: 0%
- Population Normal (%) [11]: 58%
- Population Pyknosed Nuclei (%) [11]: 37%
- Population Tubulin-Different-Phenotype (%) [11]: 56%
- Total Cell Count [11]: 250
- Population Fragmented Nuclei (%) [12]: 57%
- Population Healthy Nuclei (%) [12]: 13%
- Population Hoechst High Intensity Objects (%) [12]: 29%
- Population Membrane Permeable-Phenotype (%) [12]: 50%
- Population Mitochondria Different-Phenotype (%) [12]: 35%
- Population Normal (%) [12]: 70%
- Population Pyknosed Nuclei (%) [12]: 28%
- Population Tubulin-Different-Phenotype (%) [12]: 28%
- Total Cell Count [12]: 144
